Source: PubChem
Compounds with a hit are over-represented: about 4.3% of the library has one in this group of screens.
STAT3 inh – reduces IL-6 driven STAT3 reporter signal; 190,000 compounds, 0.89% hits; U3A cells, IL-6 STAT3-luciferase reporter, luminescence; host cell line lacks STAT1; inhibition, % at 5.5 µM;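 active means inhibition above the mean inhibition across all screened compounds plus 3 SD, cut at about 44% in these data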;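 further: 0% = DMSO only wells and 100% = 100 µM nifuroxazide control wells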
STAT1 act-1 – increases IFN-gamma driven STAT1 reporter signal; NIH 3T3 STAT1-luciferase reporter, luminescence; 100% = IFN-gamma alone, no compound; activation (% of control), % at 5.5 µM; 200,000 compounds, 2.6% hits; AID 932;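 active means activation above the screen-wide mean activation plus 3 SD, cut at about 130% in these data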;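 further: raw ratio to IFN-gamma control signal so 100% means no change and 0% no light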
STAT3 act-1 – activators of IL-6 induced STAT3 signaling. U3A cells, IL-6 STAT3-luciferase reporter, luminescence; 100% = signal with IL-6 EC80 alone. activation (% of control), % at 5.6 µM. 190,000 compounds, 0.91% hits;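 active means activation above the screen-wide mean of compound activation plus 3 SD, cut at about 130% in these data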;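 further: 0% = background luminescence of wells with medium and substrate only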
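Material: human U3A cells carrying STAT3-luciferase construct. Measured by: reporter luminescence signal. Timing: compound 1 h, then IL-6 6 h at 37 °C.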
STAT1 inh – STAT1 signaling inhibition; NIH 3T3 STAT1-luciferase reporter, IFN-gamma, luminescence; inhibition, % at 5.5 µM; 200,000 compounds, 0.35% hits;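 active means inhibition above a set limit, the mean inhibition across all tested compounds plus 3 SD, cut at about 34% in these data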;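 further: 0% = IFN-gamma with DMSO and 100% = IFN-gamma with 300 µM nifuroxazide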
STAT3 act-2 – STAT3 activation, confirmation assay | shares compounds with STAT3 act-1 | U3A STAT3-luciferase reporter, IL-6 potentiation, luminescence; U3A cells lack STAT1; 100 means same as IL-6 alone | potentiation (% of control), % at 5.7 µM | 1,200 compounds, 64% hits;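 active means percent activation of the STAT3 luciferase reporter above a set limit taken from the earlier primary screen, cut at about 130% in these data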;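 further: 0% = background signal of medium plus substrate and 100% = median of IL-6 with DMSO wells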
NFkB act 2 – counter-screen for STAT3 activators: NF-kappaB activation; shares compounds with STAT3 act-1; human cells, NF-kappaB reporter activation; activation (% of control), % at 5.7 µM; 1,200 compounds, 11% hits; in the data active means activation above about 120%;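 further: reporter induced by TNF-alpha stimulation; 100% = median of stimulated DMSO wells and 0% = no signal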
STAT1 act-2 – activates STAT1, counter-screen to STAT3 activators; NIH 3T3 STAT1-luciferase reporter, IFN-gamma, luminescence; AID 1318; activation (% of control), % at 5.7 µM; 1,200 compounds, 13% hits; shares compounds with STAT3 act-1;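 active means activation above the solvent-only control well mean plus 3 SD, set per screening run, cut at about 120% in these data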;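 further: 100% = IFN-gamma with DMSO median signal so 100% means no change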
An asterisk follows results filed as active; i = inactive; / = no result shown; ! = not active in a repeat.

SMILES	STAT3 inh	STAT1 act-1	STAT3 act-1	STAT1 inh	STAT3 act-2	NFkB act 2	STAT1 act-2
N#C/C(=C\c1ccc(-c2ccc(C(=O)O)cc2)o1)c1nc2ccccc2[nH]1	-97	128	189*	-33	205*	134*	141*
CC(C)/C(=N\NS(=O)(=O)c1ccc(Br)cc1)c1cccs1	19	94	90	4	/	/	/
CCOC(=O)CC(C#N)c1cn(C)c2ccccc12 (stereo unspecified)	-49	92	145*	9	130	104	95
CCOc1ccc(C(=O)Nc2ccc(S(=O)(=O)N3CCOCC3)cc2)cc1OCC	4	93	100	6	/	/	/
CN1CCc2c(sc3ncn4nc(-c5ccccc5O)nc4c23)C1	-98	106	182*	-6	164*	107	101
CN1CCN(c2ccccc2NC(=O)c2cc3ccccc3o2)CC1	-50	108	144*	-9	126	102	102
O=C(Nc1nc(-c2cccs2)cs1)c1cccc(S(=O)(=O)N2CCCCCC2)c1	-41	117	140*	-19	133	111	125*
CCCC1=Nc2cc(C(=O)NCCCOCC)ccc2Sc2ccccc21	-42	118	137*	-21	114	156*	107
O=S(=O)(Nc1ccccn1)c1ccc(Cl)c2ccccc12	-1	98	104	1	/	/	/
COc1cc(NS(=O)(=O)c2ccc(N/C=C(\C=O)c3nc4ccccc4o3)cc2)nc(OC)n1	-54	93	147*	7	136*	104	95
COc1cccc(-n2c(SCC(N)=O)nc3c([nH]c4ccccc43)c2=O)c1	-43	94	143*	6	158*	107	97
COC(=O)CCC(=O)COc1ccccc1C#N	15	103	92	-4	/	/	/
CN1CCN(NC(=O)c2ccc(Br)c(S(=O)(=O)N3CCOCC3)c2)CC1	2	91	106	10	/	/	/
c1ccc2c(c1)CCCN2c1nc2ccccc2n2cnnc12	-65	106	164*	-7	163*	110	109
COc1ccc(-c2csc(NC(=O)CSc3nc(SC)ns3)n2)cc1	-47	113	137*	-14	140*	99	114
Cc1nc(COC(=O)c2ccc(CO)cc2)cs1	-2	107	104	-8	/	/	/
CC(=O)NCCc1nc2cc(NC(=O)c3cccs3)ccc2n1C	17	108	92	-11	/	/	/
C[n+]1c2n(c3ccccc31)N=C(c1ccc(Br)cc1)CS2	-35	78	136*	24	122	96	72
O=c1c2cc3c(=O)n(-c4ccccc4O)c(=O)c3cc2c(=O)n1-c1ccccc1O	6	90	100	11	/	/	/
O=c1oc2ccccc2cc1-c1nc(-c2cccs2)cs1	-70	113	159*	-20	117	116	116
C[n+]1c2n(c3ccccc31)N=C(c1ccccc1)CS2	-28	72	140*	30	149*	106	79
O=C(NS(=O)(=O)Oc1ccc(Cl)cc1)OC[C@@H]1CCCN2CCCC[C@H]12	15	97	90	3	/	/	/
O=C1CCCCCN1Cc1nnc(SCc2nc3ccccc3s2)n1-c1ccccn1	-39	127	140*	-28	151*	129*	145*
COc1ccc2nc(C)cc(SCC(=O)O)c2c1	-40	107	140*!	-8	95	105	103
COc1ccc(C(=O)c2cc([N+](=O)[O-])ccc2N2CCOCC2)cc1	-74	118	163*	-20	125	172*	141*
SMILES	STAT3 inh	STAT1 act-1	STAT3 act-1	STAT1 inh	STAT3 act-2	NFkB act 2	STAT1 act-2
Nc1nc(-c2ccc(Cl)cc2)nn1C(=O)c1cccs1	-48	95	146*	7	145*	103	91
O=C(NC(=S)Nc1ccccc1N1CCCC1)c1cccc(F)c1	-57	93	152*	6	154*	105	89
C(=N\c1nccs1)/c1c[nH]c2ccccc12	-81	89	167*	13	132	103	94
COCCN(CCOC)C(=O)c1cc2c(=O)n3ccccc3nc2s1	-11	108	114	-8	/	/	/
COc1cc(/C=N/NC(=S)NCc2ccccc2)ccc1OCC#N	9	93	96	7	/	/	/
COC(CNC(=O)C1CCCN(S(=O)(=O)c2c(C)noc2/C=C/c2cccs2)C1)OC (stereo unspecified)	9	98	98	2	/	/	/
O=C(NCc1ccco1)c1cccn2c(=O)c3cc4ccccc4cc3nc12	-109	101	196*	-1	162*	113	105
c1ccc(-c2noc(CCC3CCCC3)n2)cc1	-3	113	104	-16	/	/	/
Cc1ccc(O)c(N=CC2=C(O)c3ccccc3C2=O)c1	-49	122	149*	-25	138*	128*	105
O=C(O)C(Cc1cc2ccccc2[nH]1)N1C(=O)C2CC=C(Cl)CC2C1=O (stereo unspecified)	-44	96	142*	5	135*	102	95
Cc1nn(-c2ccc(Cl)cc2)c(N)c1C(O)(CSc1nccn1C)C(F)(F)F (stereo unspecified)	-47	99	143*	2	134*	103	100
Nc1ccc(C2=Nc3cccc4cccc(c34)N2)cc1	-71	105	158*	-6	163*	108	108
Oc1c(Br)cc(Br)cc1C=Nc1ccc2c(c1)OCCO2	9	107	97	-7	/	/	/
COc1cc(S(=O)(=O)Nc2ccc3cn[nH]c3c2)ccc1Cl	-10	89	121	11	/	/	/
O=C(CN1CCC(NC(=O)c2ccco2)CC1)Nc1ccccc1[N+](=O)[O-]	-40	92	138*	6	144*	104	92
O=C(NC(=S)Nc1ccccc1N1CCCC1)c1ccc(F)cc1	-39	91	145*	8	149*	104	91
N=c1c2c(n(Cc3ccc([N+](=O)[O-])cc3)c3c1CCC3)CCCC2	13	96	96	4	/	/	/
O=C(CNC(=O)Cc1ccc(Cl)cc1)NCc1ccco1	4	99	104	-2	/	/	/
Cn1c(-c2c(N)n(CCCc3ccccc3)c3nc4ccccc4nc23)nc2ccccc21	-54	94	152*	7	136*	97	96
Cc1[nH]n(-c2ccccc2)c(=O)c1N=Nc1ccccc1	-56	128	148*	-32	176*	130*	174*
Cc1cccc(NC(=O)Nc2ccc(C)cc2Br)c1	2	123	101	-26	/	/	/
